A selection: hits, their analogues and other compounds. The true share with any hit is near 4.7%.
Mdm2-MdmX inh = inhibitors of human Mdm2-MdmX association, primary screen, cell-based, luminescence, split luciferase, SaOS-2, uHTS; SaOS-2 split-luciferase Mdm2/MdmX complementation; AID 485346, 2010; Protein Mdm4 (Homo sapiens) + E3 ubiquitin-protein ligase Mdm2 (Homo sapiens), …; actives 3% (n = 330,000); inhibition, % at 8 µM;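 active = inhibition of at least 50% at 8 µM in the primary screen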
Target sequence (O15151 whole entry, looked up): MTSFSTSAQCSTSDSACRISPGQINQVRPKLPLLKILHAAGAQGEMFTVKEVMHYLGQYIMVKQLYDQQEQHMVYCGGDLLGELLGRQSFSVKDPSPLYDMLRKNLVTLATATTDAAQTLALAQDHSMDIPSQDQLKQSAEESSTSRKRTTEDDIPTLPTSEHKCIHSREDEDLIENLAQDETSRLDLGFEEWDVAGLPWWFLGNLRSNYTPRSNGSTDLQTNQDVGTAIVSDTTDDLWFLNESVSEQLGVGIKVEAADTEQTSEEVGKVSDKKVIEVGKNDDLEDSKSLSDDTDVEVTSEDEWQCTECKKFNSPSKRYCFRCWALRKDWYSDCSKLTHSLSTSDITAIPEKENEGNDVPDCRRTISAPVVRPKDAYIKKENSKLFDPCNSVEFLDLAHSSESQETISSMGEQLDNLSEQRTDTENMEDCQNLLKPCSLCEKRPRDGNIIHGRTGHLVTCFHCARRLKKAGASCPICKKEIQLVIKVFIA
Target sequence (Q00987 whole entry, looked up): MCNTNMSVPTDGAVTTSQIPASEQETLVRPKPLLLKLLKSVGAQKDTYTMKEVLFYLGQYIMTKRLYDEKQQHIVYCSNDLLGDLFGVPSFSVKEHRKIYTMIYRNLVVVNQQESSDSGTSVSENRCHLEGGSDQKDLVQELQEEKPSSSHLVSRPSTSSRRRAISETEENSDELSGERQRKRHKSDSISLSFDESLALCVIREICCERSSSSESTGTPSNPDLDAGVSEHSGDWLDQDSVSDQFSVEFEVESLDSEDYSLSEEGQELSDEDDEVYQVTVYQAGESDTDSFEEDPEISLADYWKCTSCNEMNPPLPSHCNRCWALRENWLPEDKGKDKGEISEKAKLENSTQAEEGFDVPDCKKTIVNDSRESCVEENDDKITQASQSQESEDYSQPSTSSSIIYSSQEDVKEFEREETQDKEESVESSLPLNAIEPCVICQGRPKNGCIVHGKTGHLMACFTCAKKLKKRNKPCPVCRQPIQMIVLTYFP
VIM-2 inhibitor = VIM-2 metallo-beta-lactamase inhibitors, primary screen, biochemical, epi-absorbance readout, Pseudomonas aeruginosa enzyme. purified VIM-2, nitrocefin hydrolysis, epi-absorbance fluorescence. inhibition, % at 5.6 µM. actives 0.89% (n = 290,000). AID 1527, 2009;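 active = inhibition above the mean of all tested compounds plus 3 SD, cutoff set per screening run, cut at about 7.5% in these data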;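 also: red hydrolysis product quenches plate fluorescence so inhibitors raise well fluorescence; 0% = enzyme with DMSO and 100% = DMSO without enzyme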
Jurkat NFkB inh = inhibitors of induced NF-kB luciferase reporter, primary screen, TCR NF-kB activation inhibitor project, cell-based, luminescence, uHTS; AID 435003, 2010; Jurkat, PMA/ionomycin-induced NF-kB luciferase reporter; actives 0.53% (n = 330,000); inhibition, % at 4 µM; in the data active = inhibition above about 50%
697 NFkB inh = inhibitors of PMA/ionomycin-induced NF-kB reporter, 697 cells, primary screen, B-cell NF-kB inhibitor project, cell-based, luminescence, uHTS; 697 B-cell NF-kB luciferase reporter, 16 h; inhibition, % at 4 µM; actives 0.33% (n = 330,000); AID 435022, 2010; in the data active = inhibition above about 35%
IMP-1 inhibitor = IMP-1 metallo-beta-lactamase inhibitors, primary screen, biochemical, epi-absorbance readout, Pseudomonas aeruginosa enzyme; purified IMP-1, nitrocefin hydrolysis, epi-absorbance fluorescence; inhibition, % at 5.6 µM; actives 0.45% (n = 290,000); AID 1556, 2009;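 active = inhibition above the mean plus 3 SD of all compounds in the same screening run, cut at about 4.5% in these data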;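 also: 0% = IMP-1 with DMSO and 100% = DMSO wells lacking enzyme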
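System: Purified recombinant IMP-1 metallo-beta-lactamase enzyme | Measured by: Fluorescence quenching readout, ex 480/em 530 nm | Replication: Singlicate | Incubation: 15 min preincubation plus 25 min reaction at 25 °C | Evaluation: Percent inhibition from optical density relative to buffer-blank wells | Benchmarks: DMSO with and without IMP-1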
aSyn UTR inh = MLPCN primary screen, SNCA 5' untranslated region; alpha-synuclein 5'UTR reporter, inhibitor activity; inhibition, % (tested at 7.5 µM); actives 0.82% (n = 300,000); AID 1813, 2009; in the data active = inhibition above about 60%;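 also: H4 neuroglioblastoma cells stably carrying SNCA 5'UTR luciferase fusion; 0% = DMSO wells and 100% = positive control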
697 NFkB conf = PMA/ionomycin-induced NF-kB reporter inhibitors, 697 retest, confirmation, B-cell NF-kB inhibitor project, cell-based, luminescence, single concentration; AID 449746, 2010; actives 35% (n = 2,000); shares compounds with 697 NFkB inh; inhibition, % at 4 µM; 697 B-cell NF-kB luciferase, 16 h; in the data active = inhibition mostly above about 28%, no sharp cut-off; inactive = mostly below about 22%
Mdm2 MdmX conf = Mdm2-MdmX complex disruptors, retested hits, confirmation, luminescence, single concentration. Mdm2-MdmX binding, luminescent assay. inhibition, % at 8 µM. actives 55% (n = 10,000). shares compounds with Mdm2-MdmX inh; in the data active = inhibition above about 40%
FLuc counter = full-length luciferase signal inhibition, confirmation, counter-screen for Mdm2/MdmX interaction inhibitor project, cell-based, single concentration, SaOS-2; AID 504607, 2011; inhibition, % at 8 µM; actives 77% (n = 6,200); shares compounds with Mdm2-MdmX inh; SaOS-2 full-length luciferase counterscreen, luminescence;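 active = mean inhibition at 8 µM reaching about 37%, which flags the compound as non-specific, limit read from the data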;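 also: p53-null SaOS-2 cells with luciferase driven by a doxycycline-inducible promoter; compound on cells about two nights before reading with doxycycline added after day one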
The depositor's hits bear a star; i = inactive; ? = inconclusive; / = no result given; + = active, no number.

SMILES	Mdm2-MdmX inh	VIM-2 inhibitor	Jurkat NFkB inh	697 NFkB inh	IMP-1 inhibitor	aSyn UTR inh	697 NFkB conf	Mdm2 MdmX conf	FLuc counter
O=C(OCCN1CCOCC1)c1ccc(Cl)cc1Cl	1	-2	-8	-4	-3	0	/	/	/
Cn1c(=O)[nH]c(=O)c2c1nc(N/N=C/c1ccncc1)n2Cc1ccc(Cl)cc1	67*	-2	-1	38*	-2	-3	18	15	/
CN1C2=CC=CC=CC2=[N+](C)C12C=CC(=[N+]([O-])[O-])C=C2[N+](=O)[O-] (configuration not stated)	18	-2	0	11	-7	0	/	/	/
COc1cc(OC)cc(-c2c(C#Cc3ccsc3)c3cc(-c4ccc(CN5CCOCC5)cc4)ccc3n2C)c1	7	/	7	-5	/	/	/	/	/
COc1ccc(/C=C2\SC(=S)N(CCCC(=O)NNC(=O)c3ccccc3O)C2=O)cc1	57*	-1	4	74*	-1	75*	69*	58*	46*
Cc1cc(C)n2nc(SCC(=O)NC3CCCC(C)C3C)nc2n1 (configuration not stated)	6	-3	10	-20	-1	-2	/	/	/
O=c1oc2c(-c3ccc([N+](=O)[O-])cc3)cc(O)cc2s1	-14	1	-13	-20	-2	-43	/	/	/
O=C(CCN1CCCCC1)NNC(=O)C12CC3CC(CC(C3)C1)C2	-3	-4	-4	-4	-3	31	/	/	/
COc1ccc(-c2cc(C(=O)N/N=C/c3sccc3C)c3ccccc3n2)c(OC)c1	88*	-3	-23	-275	-6	13	-21	87*	31
CN(C)C(=O)CCc1ccc2c3c([nH]c2c1)[C@]1(CCc2ccccc2)[C@@H](C(=O)N2CCCCC2)C[C@H](CC(=O)NCc2ccco2)C(=O)N1CC3	98*	/	/	39*	/	/	24	74*	51*
COc1ccc(-c2cccc(-c3cc(=O)oc4cc(OC)cc(OC)c34)c2)cc1	78*	/	/	-337	/	/	-112	54*	68*
Cc1cc(C)cc(NC(=O)c2ccc(NC(=O)c3ccco3)cc2)c1	-12	-2	9	26	-2	6	/	/	/
O=C(Nc1ccccc1C(=O)Nc1nnc(C(F)(F)F)s1)c1ccccc1	97*	-2	-3	96*	1	?	94*	97*	20
Oc1ccccc1N=N/C(=N/Nc1ccccc1O)c1ccccc1	-12	/	-10	8	/	5	/	/	/
O=C1/C(=C/C=C/c2ccco2)SC(=S)N1c1ccc(O)cc1	-15	0	4	15	1	-78	/	/	/
C[C@]12c3[nH]c4cc(-c5ccco5)ccc4c3CCN1C(=O)[C@@H](CC(=O)NCCN1CCOCC1)C[C@@H]2C(=O)N1CCCCC1	15	/	/	3	/	/	/	/	/
Cc1nc(SCC(=O)NNC(=O)c2ccc(F)cc2)c2ccccc2n1	-7	/	-3	16	/	/	/	/	/
CC1=CC(C)(C)Nc2ccc(OC(=O)CN3C(=O)CCC3=O)cc21	55*	2	6	65*	-1	31	48*	11	/
CN(C)CCN(Cc1ccco1)S(=O)(=O)c1ccc(-c2ccc(=O)[nH]n2)s1	9	0	-3	-11	-2	14	/	/	/
Cc1[nH]c2ccccc2c1/C=N/Nc1nc(Nc2ccccc2)nc(N2CCOCC2)n1	58*	-5	49	49*	-1	7	55*	30	/
Nc1ccc(C(=O)OCc2nc3cc4ccccc4cc3[nH]2)cc1	74*	-3	-42	i	-3	16	-381	82*	34
CCCCCCc1c(C)c2ccc(OCC(=O)N3CCC[C@H]3C(=O)O)c(C)c2oc1=O	1	-4	-13	-10	-2	9	/	/	/
CCc1cc(C(=O)N2CCc3c([nH]c4ccccc34)C2c2ccc(OC)cc2F)no1 (configuration not stated)	83*	-4	-2	i	-2	36	-48	85*	34
COc1ccc(N2CCN(CCCn3c(=S)[nH]c4ccccc4c3=O)CC2)cc1	86*	-2	-34	-309	-2	-6	-18	67*	47*
Cc1ccc(/C=C2\SC(=S)N(CCCC(=O)Nc3ccc(O)cc3)C2=O)cc1	93*	-1	-1	92*	-4	104*	90*	89*	47*
SMILES	Mdm2-MdmX inh	VIM-2 inhibitor	Jurkat NFkB inh	697 NFkB inh	IMP-1 inhibitor	aSyn UTR inh	697 NFkB conf	Mdm2 MdmX conf	FLuc counter
C=C1C(=O)C=C[C@]2(C)C[C@@H]3OC(=O)[C@](C)(O)[C@H]3C[C@@H]12	73*	/	42	-314	/	i	-198	47*	25
COc1ccc(NS(=O)(=O)c2cc(C(=O)N3CCCCCC3)ccc2C)cc1	1	/	-11	0	/	/	/	/	/
COc1ccc(/C=C2/SC(=S)N(CCCC(=O)Nc3cccc(O)c3)C2=O)cc1	83*	1	8	63*	0	36	71*	43*	29
COc1cc(/C=N/Nc2nc(Nc3ccccc3)nc(N3CCOCC3)n2)ccc1OC(=O)c1ccco1	52*	-4	-45	49*	-2	-39	39*	21	/
COc1ccc(-n2c(-c3ccc(Br)cc3)c[n+]3c2CCc2ccccc2-3)cc1	51*	-2	25	101*	-1	-91	47*	54*	61*
COCCN(C(=O)COC(=O)COc1ccc(Cl)c(C)c1)c1c(N)n(Cc2ccccc2)c(=O)[nH]c1=O	2	-2	10	-16	-2	4	/	/	/
COc1ccccc1Cn1c(=O)c2ccccc2n2c(Sc3ncnc4sccc34)nnc12	76*	-2	14	35*	-3	4	18	30	/
Cc1cc(C)cc(NC(=O)/C(C#N)=C/c2cn(CC(=O)NCc3ccco3)c3ccccc23)c1	95*	-2	2	41*	-2	111*	-9	28	/

Screening results deposited in PubChem by several laboratories.
